Measured values published in ChEMBL document CHEMBL2086265, “Design of inhibitors of Helicobacter pylori glutamate racemase as selective antibacterial agents: incorporation of imidazoles onto a core pyrazolopyrimidinedione scaffold to improve bioavailabilty” (Bioorg Med Chem Lett, 2012).
Values after ≈ are worked out from the molar mass of the structure shown.

Columns and labels:
Glutamate racemase = molecular target: T1, Glutamate racemase (Helicobacter pylori J99, UniProt Q9ZLT0); experiment: Inhibition of Helicobacter pylori J99 glutamate racemase
T1 sequence (Q9ZLT0 whole entry): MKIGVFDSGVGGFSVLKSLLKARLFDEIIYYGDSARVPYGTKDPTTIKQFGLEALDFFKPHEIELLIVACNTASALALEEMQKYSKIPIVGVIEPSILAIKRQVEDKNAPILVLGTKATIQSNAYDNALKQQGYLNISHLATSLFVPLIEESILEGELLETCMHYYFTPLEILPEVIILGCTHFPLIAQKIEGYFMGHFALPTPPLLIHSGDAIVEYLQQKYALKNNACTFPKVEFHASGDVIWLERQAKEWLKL
Method in brief: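 The racemase was expressed from the murI gene of H. pylori J99 chromosomal DNA. IC50 was taken as the mean of duplicate determinations, using a method cited from earlier work.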

[1] = Intrinsic clearance in human liver microsomes at 2 uM assessed per mg of protein; format: ADME, Microsome; conditions: read-out: CLH
Helicobacter pylori [2] = experiment: Antibacterial activity against wild type Helicobacter pylori 055; format: functional
[3] = Intrinsic clearance in mouse liver microsomes at 2 uM assessed per mg of protein; format: ADME, Microsome; conditions: read-out: CLH
Helicobacter pylori [4] = experiment: Ratio of MIC for wild type Helicobacter pylori 055 to MIC for AcrAB-TolC efflux pump-dificient Helicobacter pylori
Helicobacter pylori [5] = experiment: Antibacterial activity against AcrAB-TolC efflux pump-dificient Helicobacter pylori; format: functional
[6] = Inhibition of Escherichia coli MurI
[7] = Inhibition of Staphylococcus aureus MurI
[8] = Inhibition of Enterococcus faecalis MurI

Compound	IC50 (Glutamate racemase) [nM]	microsomal CLint at 2 µM [1] [µL/min/mg]	MIC (Helicobacter pylori [2]) [µg/mL]	microsomal CLint at 2 µM [3] [µL/min/mg]	MIC (Helicobacter pylori [5]) [µg/mL]	IC50 [6] [µM]	IC50 [7] [µM]	IC50 [8] [µM]	Ratio (Helicobacter pylori [4])
C#CCn1c(=O)c2c(-c3nc(C#N)cn3C)n(Cc3ccnc4ccc(Cl)cc34)nc2n(CC2CC2)c1=O	89	< 14	1 (≈ 1.9 µM)	28	2 (≈ 3.81 µM)	–	–	–	<=2
Cn1cc(C#N)nc1-c1c2c(=O)n(CC3CC3)c(=O)n(CC3CC3)c2nn1Cc1ccnc2ccc(Cl)cc12	150	–	2 (≈ 3.7 µM)	–	2 (≈ 3.7 µM)	–	–	–	<=2
C#CC(C)n1c(=O)c2c(-c3cncn3C)n(Cc3ccnc4ccc(Cl)cc34)nc2n(CC2CC2)c1=O (stereo not given)	460	21	8 (≈ 15.6 µM)	65	8 (≈ 15.6 µM)	–	–	–	<=2
CC(C)Cn1c(=O)n(C)c(=O)c2c(-c3ccncc3)n(Cc3cccc4ccccc34)nc21	–	–	–	–	–	> 400	> 400	> 400	–
CC(C)n1c(=O)c2c(-c3cncn3C)n(Cc3ccnc4ccc(Cl)cc34)nc2n(CC2CC2)c1=O	220	53	16 (≈ 31.7 µM)	51	16 (≈ 31.7 µM)	–	–	–	<=2
C#CC(C)n1c(=O)c2c(-c3cc(C#N)cn3C)n(Cc3ccnc4ccc(Cl)cc34)nc2n(CC2CC2)c1=O (stereo not given)	160	91	2 (≈ 3.72 µM)	> 100	8 (≈ 14.9 µM)	–	–	–	<=2
CCn1c(=O)c2c(-c3nc(C#N)cn3C)n(Cc3ccnc4ccc(Cl)cc34)nc2n(CC2CC2)c1=O	180	51	2 (≈ 3.88 µM)	< 14	2 (≈ 3.88 µM)	–	–	–	<=2
Cc1oc(C#N)cc1-c1c2c(=O)n(C)c(=O)n(CC3CC3)c2nn1Cc1ccnc2ccc(Cl)cc12	220	38	2 (≈ 3.99 µM)	63	2 (≈ 3.99 µM)	–	–	–	<=2
Cn1cc(C#N)cc1-c1c2c(=O)n(CCO)c(=O)n(CC3CC3)c2nn1Cc1ccnc2ccc(Cl)cc12	88	> 100	64 (≈ 121 µM)	> 100	16 (≈ 30.2 µM)	–	–	–	–
CC(C)n1c(=O)c2c(-c3cc(C#N)cn3C)n(Cc3ccnc4ccc(Cl)cc34)nc2n(CC2CC2)c1=O	240	26	4 (≈ 7.58 µM)	> 100	8 (≈ 15.2 µM)	–	–	–	<=2
Cn1ncnc1-c1c2c(=O)n(C)c(=O)n(CC3CC3)c2nn1Cc1ccnc2ccc(Cl)cc12	810	32	8 (≈ 16.8 µM)	< 14	4 (≈ 8.39 µM)	–	–	–	–
Cn1cc(C#N)cc1-c1c2c(=O)n(CC#CCn3cccn3)c(=O)n(CC3CC3)c2nn1Cc1ccnc2ccc(Cl)cc12	120	> 100	8 (≈ 13.2 µM)	> 100	4 (≈ 6.62 µM)	–	–	–	–
Cn1cncc1-c1c2c(=O)n(CC#CCN3CCOCC3)c(=O)n(CC3CC3)c2nn1Cc1ccnc2ccc(Cl)cc12	170	> 100	64 (≈ 107 µM)	> 100	16 (≈ 26.7 µM)	–	–	–	–
C=CCn1c(=O)c2c(-c3nc(C#N)cn3C)n(Cc3ccnc4ccc(Cl)cc34)nc2n(CC2CC2)c1=O	250	> 100	2 (≈ 3.8 µM)	> 100	4 (≈ 7.59 µM)	–	–	–	<=2
Cn1cc(C#N)cc1-c1c2c(=O)n(CCn3ccnn3)c(=O)n(CC3CC3)c2nn1Cc1ccnc2ccc(Cl)cc12	670	> 100	16 (≈ 27.5 µM)	> 100	16 (≈ 27.5 µM)	–	–	–	–

More lines, in order of falling IC50 (Glutamate racemase), values ahead:

IC50 (Glutamate racemase) [nM]	microsomal CLint at 2 µM [1] [µL/min/mg]	MIC (Helicobacter pylori [2]) [µg/mL]	microsomal CLint at 2 µM [3] [µL/min/mg]	MIC (Helicobacter pylori [5]) [µg/mL]	IC50 [6] [µM]	IC50 [7] [µM]	IC50 [8] [µM]	Compound	Ratio (Helicobacter pylori [4])
87	< 14	4 (≈ 7.98 µM)	87	2 (≈ 3.99 µM)	–	–	–	Cn1cc(C#N)nc1-c1c2c(=O)n(C)c(=O)n(CC3CC3)c2nn1Cc1ccnc2ccc(Cl)cc12	–
79	< 14	8 (≈ 15.9 µM)	6	2 (≈ 3.98 µM)	–	–	–	Cn1cncc1-c1c2c(=O)n(C3CC3)c(=O)n(CC3CC3)c2nn1Cc1ccnc2ccc(Cl)cc12	–
74	99	2 (≈ 3.72 µM)	> 100	2 (≈ 3.72 µM)	–	–	–	CC#CCn1c(=O)c2c(-c3cc(C#N)cn3C)n(Cc3ccnc4ccc(Cl)cc34)nc2n(CC2CC2)c1=O	<=2
70	33	1.5 (≈ 2.85 µM)	76	1 (≈ 1.9 µM)	–	–	–	C=CCn1c(=O)c2c(-c3cc(C#N)cn3C)n(Cc3ccnc4ccc(Cl)cc34)nc2n(CC2CC2)c1=O	<=2
70	25	0.75 (≈ 1.46 µM)	17	0.6 (≈ 1.17 µM)	–	–	–	CCn1c(=O)c2c(-c3cc(C#N)cn3C)n(Cc3ccnc4ccc(Cl)cc34)nc2n(CC2CC2)c1=O	<=2
69	< 14	2 (≈ 3.88 µM)	44	0.9 (≈ 1.74 µM)	–	–	–	Cn1cncc1-c1c2c(=O)n(CC3CC3)c(=O)n(CC3CC3)c2nn1Cc1ccnc2ccc(Cl)cc12	<=2
57	> 100	32 (≈ 57.8 µM)	> 100	16 (≈ 28.9 µM)	–	–	–	Cn1cc(C#N)cc1-c1c2c(=O)n(CC#CCO)c(=O)n(CC3CC3)c2nn1Cc1ccnc2ccc(Cl)cc12	–
56	25	1 (≈ 1.99 µM)	49	0.8 (≈ 1.59 µM)	–	–	–	C=CCn1c(=O)c2c(-c3cncn3C)n(Cc3ccnc4ccc(Cl)cc34)nc2n(CC2CC2)c1=O	<=2
54	> 100	64 (≈ 121 µM)	> 100	16 (≈ 30.2 µM)	–	–	–	Cn1cncc1-c1c2c(=O)n(CC#CCO)c(=O)n(CC3CC3)c2nn1Cc1ccnc2ccc(Cl)cc12	–
51	> 100	16 (≈ 25.7 µM)	> 100	4 (≈ 6.42 µM)	–	–	–	Cn1cc(C#N)cc1-c1c2c(=O)n(CC#CCN3CCOCC3)c(=O)n(CC3CC3)c2nn1Cc1ccnc2ccc(Cl)cc12	–
28	< 14	0.75 (≈ 1.43 µM)	16	0.3 (≈ 0.573 µM)	–	–	–	C#CCn1c(=O)c2c(-c3cc(C#N)cn3C)n(Cc3ccnc4ccc(Cl)cc34)nc2n(CC2CC2)c1=O	<=2
25	14	0.5 (≈ 1 µM)	50	0.8 (≈ 1.6 µM)	> 400	> 400	> 400	Cn1cc(C#N)cc1-c1c2c(=O)n(C)c(=O)n(CC3CC3)c2nn1Cc1ccnc2ccc(Cl)cc12	<=2
13	> 100	8 (≈ 13.2 µM)	> 100	16 (≈ 26.4 µM)	–	–	–	Cn1cc(C#N)cc1-c1c2c(=O)n(CC#CCn3cncn3)c(=O)n(CC3CC3)c2nn1Cc1ccnc2ccc(Cl)cc12	–
